Test system: MS2 coat protein
Assay: apparent Kd, MS2 coat protein; higher = weaker binding; RNA-MaP array; FMN 200 µM where present
Procedure, shortened: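 Designs on Illumina sequencing-chip clusters, transcribed by stalled E. coli RNA polymerase, were exposed to SNAP-549-labelled MS2 coat protein in doubling steps from 0.7 or 1.5 nM up to 3 µM, without and then with constant ligand. The buffer held 100 mM Tris-HCl pH 7.5, 80 mM KCl, 4 mM MgCl2, BSA, DTT, yeast tRNA and Tween-20. Apparent Kd values are medians of filtered per-cluster binding-curve fits to green signal normalised to red-channel RNA signal and control-cluster median Fmax.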

[1] = designed as: ON switch for flavin mononucleotide, no ligand
[2] = ligand present: flavin mononucleotide, designed as: ON switch for flavin mononucleotide
[3] = designed as: OFF switch for flavin mononucleotide, no ligand
[4] = ligand present: flavin mononucleotide, designed as: OFF switch for flavin mononucleotide

Sequence	apparent Kd [1] [nM]	apparent Kd [2] [nM]	apparent Kd [3] [nM]	apparent Kd [4] [nM]
CCACGUGCUCAGAAGGGCUUUAAACACAAAUUAGCAGGAUAUGAGGACCGGUCGUGACAUGAGGAUCACCCAUGUUUUGUCUAG	38.6	12.2	–	–
GGGAGACAUGAGGAUCACCCAUGUGAAAACGUGUGAGGAUAUCAAUGGAAACCAUACUGUUGAGAAGGCACUUGUC	118	41.2	–	–
GGCUGGCAGCUAGGAUAUGGGCGGUCACAUGAGGAUCACCCAUGUCAACAUCAAAACCAGAUUAACCAGAAGGAGCUGCGGGCU	51.8	796	–	–
GGAUCCAACACAGGAUAUGCUGGACUUUGUCCAGCAGAAGGGUGUACAUGAGGAUCACCCAUGUAUUGGAUCCAUAUAUUUAAU	996	80.8	–	–
GCCAUCGCAUGAGGAUAUGCUCCGGUUUCCGGAGCAGAAGGUAUGUCAUAAGACAUGAGGAUCACCCAUGUAGGUAAGAUGGCA	221	31.3	–	–
AUGAAGAAUUAAGGAUAUUGAUUACAUAUGUUUAACAUGAGGAUCACCCAUGUGGGUUGCGGUAUCGAGAAGGUAAAUUAAAAG	198	178	–	–
GGAGACCUCACAGGAUAUGCUGGACUUUGUCCAGCAGAAGGGUGAACAUGAGGAUCACCCAUGUUGGUCUCCAAAAUAUUUAAU	882	108	–	–
UUCAAAUUCGUAGGAUAUGUAUAAAUUAUCUACAUGAGGAUCACCCAUGUUUUCAUUUUAAAUUGACAGAAGGACGUAAUCUUA	16.4	7.87	–	–
UGGUACUAGGGAGGAUAUGGGAAGAUACAUGAGGAUCACCCAUGUUUAGGAAUGCCGAGAGGCAACUAGAAGGCCCUAGUACCU	832	46.1	–	–
AGAAAGGCAGGAUAUACAUGAGGAUCACCCAUGUUAAGAGUGACGGAAACGUCACGAAGUAGAAGGGCCAAGAA	–	–	21.1	18.7
CUUAUGUAAGGAUAUCAGUAGUAAAAAAAUAAAAUUACUACUGAGAAGGUACAUGAGGAUCACCCAUGUAUCUU	–	–	17.6	14
GGUCUACAUGAGGAUCACCCAUGUAAGGAUAUCGUCACUGGAGCUUCGGCUCCAGUGACGAGAAGGUACGUAAU	–	–	31.7	33.7
GUGCUCAUGUAAGGAUAUGCAGCCGUUUCGGCUGCAGAAGGUACUAUAAUACAUGAGGAUCACCCAUGUCUCUAUAAUUUGGUG	113	239	–	–
GCCAGGAUGUGAGGAUAUGCUGAGGAUAACUCAGCAGAAGGCACAUGAGGAUCACCCAUGUACACUUAUCAUAAAUACCCUGGC	–	–	11.9	16.3
CUUUAGCUAGGAUAUACAUGAGGAUCACCCAUGUUAGCGGUCCAUUGGGCCGCGGGUUGUAGAAGGAGCAUUAA	–	–	30.8	56.8
CCUCAGGCGGAGGAUAUCUAACAACAAUAACAAAGAGAAGGCCGCACAUGAGGAUCACCCAUGUGUAUGGGCCG	–	–	12.4	22.8
CCGGAAAUAGAGGAUAUAGUACUGGAUACAGUACUAGAAGGCUAUACAUGAGGAUCACCCAUGUGUCCUACCGG	–	–	16	32.4
AUAUGUAACUAGGAUAUCAGCAUACUUCAAUGUUGAGAAGGAGUUACAUGAGGAUCACCCAUGUAUCCAACAUG	–	–	40.5	28.6
GUUAAGAACUAAGGAUAUUGAAUACAUAUGUUUAACAUGAGGAUCACCCAUGUGGGUUGCGGUGUCGAGAAGGUAGAAUAAUAG	201	195	–	–
UACAUGAGGAUCACCCAUGUUUUGUCGUGUAUGGUAUUUAUCUAGGAUAUCAAUUUAAUUAUUUAUGAGAAGGAGAAUAUUAAU	–	–	39.6	33.1
GCGUAUGAAAAUAUGUCUGAGGGCAGAAGGCACAUGAGGAUCACCCAUGUAACGAUCUCUUCAAGUGAGGAUAUGUGCUCAUUG	–	–	31.8	113
GGUGCGUUUGUGAGGAUAUGCUGGUCCUUGGCUCAGCAGAAGGCACAUGAGGAUCACCCAUGUGGUGUCGUACC	–	–	294	41.8
UCUGGUCGAGGAUAUAUAUGACGUGCUUCGGCACGAAGAUCACAUGAGGAUCACCCAUGUAGAAGGCGACCAGA	–	–	130	1160
ACCUUACAUGAGGAUCACCCAUGUUAGGAUAUCUCGCCUGCGCAAUCACAGCGCAGGCAGAGAAGGGACGCGGG	–	–	30.3	32.1
GUGACGAUGUAAGGAUAUGCUGAGGAAUACUCAGCAGAAGGUACAUGAGGAUCACCCAUGUAAAUAAUAAUAAAUAAACGUCAC	–	–	15.2	24.1
GCCCUAAGGCGGGCCGACCAUACAUGAGGAUCACCCAUGUCGAGAAGGUGCUCACGGGUGGGUGGCAAGGAUAUCGGGUCGGAU	77.1	41.4	–	–
GUGUACAGAGGAUAUACAUAAGCAUGGAAACAUGCUACUUCACAUGAGGAUCACCCAUGUAGAAGGCUGUACAC	–	–	14.5	15.4
GUGUAGUCAGGAUAUACAUAGGAAGAGAAGAGAAGAUAAGUACAUGAGGAUCACCCAUGUAGAAGGGACAGUGU	–	–	30.6	29.6
